Data reported in ChEMBL document CHEMBL4145466, “Design, synthesis, and biological evaluation of novel combretastatin A-4 thio derivatives as microtubule targeting agents” (Eur J Med Chem, 2018).

Columns and labels:
A-431 = assay: Cytotoxicity against human A431 cells after 48 hrs by MTT assay; format: functional, cell-based; conditions: A-431, 48 h
Method in brief: (§1)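 Cells in DMEM with 10% FBS were plated at 2 × 10^4 per well and left overnight, then treated for 48 h at 0.6–20 µM (six concentrations) from 10 mM DMSO stocks. MTT was added for 2 h, and formazan was dissolved in DMSO and read at 570 nm. Viability was expressed as % of control, with IC50 taken from dose-response curves. Results are mean ± SD of three independent experiments.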

HeLa = assay: Cytotoxicity against human HeLa cells after 48 hrs by MTT assay; format: functional, cell-based; method in brief: as §1
MCF7 = assay: Cytotoxicity against human MCF7 cells after 48 hrs by MTT assay; format: functional, cell-based; conditions: MCF7, 48 h; method in brief: as §1
MDA-MB-231 = assay: Cytotoxicity against human MDA-MB-231 cells after 48 hrs by MTT assay; format: functional, cell-based; conditions: MDA-MB-231, 48 h; method in brief: as §1
A549 = assay: Cytotoxicity against human A549 cells after 48 hrs by MTT assay; format: functional, cell-based; conditions: A549, 48 h
SK-OV-3 = assay: Cytotoxicity against human SKOV3 cells after 48 hrs by MTT assay; format: functional, cell-based; conditions: SK-OV-3, 48 h; method in brief: as §1
HaCaT = assay: Cytotoxicity against human HaCaT cells after 48 hrs by MTT assay; format: cell-based; method in brief: as §1
[1] = Cytotoxicity against human CCD39Lu cells after 48 hrs by MTT assay; format: cell-based; method in brief: as §1
[2] = Inhibition of porcine tubulin polymerization after 1 hr by spectrophotometric analysis; parameters: species or system Sus scrofa
Method in brief: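 Polymerization was started by shifting from 4 °C to 37 °C, and absorbance was followed at 37 °C for 60 min. The vehicle served as control.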

COc1cc(/C(=C\c2cccc(OC)c2SC)C(=O)O)cc(OC)c1OC
IC50 (A-431): > 20 µM
IC50 (HeLa): > 20 µM
IC50 (MCF7): 0.95 µM
IC50 (MDA-MB-231): > 20 µM
IC50 (A549): > 20 µM
IC50 (SK-OV-3): > 20 µM
IC50 (HaCaT): > 20 µM
IC50 [1]: > 20 µM
IC50 [2]: > 10 µM

COc1cc(-c2ncoc2-c2cc(Br)c(SC)c(OC)c2)cc(OC)c1OC
IC50 (A-431): > 20 µM
IC50 (HeLa): > 20 µM
IC50 (MCF7): 1.42 µM
IC50 (MDA-MB-231): 17.9 µM
IC50 (A549): > 20 µM
IC50 (SK-OV-3): > 20 µM
IC50 (HaCaT): 16.7 µM
IC50 [1]: > 20 µM
IC50 [2]: > 10 µM

COc1cc(-c2c(-c3cc(Br)c(OC)c(OC)c3)ncn2C)ccc1SC
IC50 (A-431): 13.6 µM
IC50 (HeLa): > 20 µM
IC50 (MCF7): 2.2 µM
IC50 (MDA-MB-231): 15.5 µM
IC50 (A549): > 20 µM
IC50 (SK-OV-3): > 20 µM
IC50 (HaCaT): > 20 µM
IC50 [1]: 19.3 µM
IC50 [2]: > 10 µM

COc1cc(/C(=C\c2ccccc2SC)C(=O)O)cc(OC)c1OC
IC50 (A-431): > 20 µM
IC50 (HeLa): > 20 µM
IC50 (MCF7): 1.84 µM
IC50 (MDA-MB-231): > 20 µM
IC50 (A549): > 20 µM
IC50 (SK-OV-3): > 20 µM
IC50 (HaCaT): > 20 µM
IC50 [1]: > 20 µM
IC50 [2]: > 10 µM

COc1cc(/C=C\c2ccccc2SC)cc(OC)c1OC
IC50 (A-431): 8.22 µM
IC50 (HeLa): 11.7 µM
IC50 (MCF7): 2.35 µM
IC50 (MDA-MB-231): 14.2 µM
IC50 (A549): > 20 µM
IC50 (SK-OV-3): 14.1 µM
IC50 (HaCaT): 12.8 µM
IC50 [1]: > 20 µM
IC50 [2]: > 10 µM

COc1cc(-c2ocnc2-c2cc(OC)c(OC)c(OC)c2)ccc1SC
IC50 (A-431): 0.43 µM
IC50 (HeLa): 0.645 µM
IC50 (MCF7): 0.6 µM
IC50 (MDA-MB-231): 0.85 µM
IC50 (A549): > 20 µM
IC50 (SK-OV-3): 1.48 µM
IC50 (HaCaT): 0.43 µM
IC50 [1]: > 20 µM
IC50 [2]: 1.62 µM

COc1ccc(-c2ocnc2-c2cc(Br)c(OC)c(OC)c2)cc1OC
IC50 (A-431): 12.3 µM
IC50 (HeLa): 0.07 µM
IC50 (MCF7): 6.1 µM
IC50 (MDA-MB-231): 7.83 µM
IC50 (A549): 0.5 µM
IC50 (SK-OV-3): 0.26 µM
IC50 (HaCaT): 10.1 µM
IC50 [1]: > 20 µM
IC50 [2]: 4.8 µM

COc1cc(/C=C\c2cccc(OC)c2SC)cc(OC)c1OC
IC50 (A-431): 3.61 µM
IC50 (HeLa): 6.18 µM
IC50 (MCF7): 0.65 µM
IC50 (MDA-MB-231): 11.7 µM
IC50 (A549): > 20 µM
IC50 (SK-OV-3): 14.5 µM
IC50 (HaCaT): 9.56 µM
IC50 [1]: > 20 µM
IC50 [2]: > 10 µM

COc1ccc(-c2ocnc2-c2cc(OC)c(OC)c(OC)c2)cc1S
IC50 (A-431): 1.22 µM
IC50 (HeLa): 4.44 µM
IC50 (MCF7): 2.11 µM
IC50 (MDA-MB-231): 2.87 µM
IC50 (A549): > 20 µM
IC50 (SK-OV-3): 3.18 µM
IC50 (HaCaT): 1.28 µM
IC50 [1]: > 20 µM
IC50 [2]: 2.97 µM

COc1ccc(-c2c(-c3cc(Br)c(OC)c(OC)c3)ncn2C)cc1SC
IC50 (A-431): > 20 µM
IC50 (HeLa): > 20 µM
IC50 (MCF7): 5.24 µM
IC50 (MDA-MB-231): > 20 µM
IC50 (A549): > 20 µM
IC50 (SK-OV-3): > 20 µM
IC50 (HaCaT): > 20 µM
IC50 [1]: > 20 µM
IC50 [2]: > 10 µM

COc1cc(-c2ncoc2-c2ccccc2SC)cc(OC)c1OC
IC50 (A-431): > 20 µM
IC50 (HeLa): 7.33 µM
IC50 (MCF7): 1.43 µM
IC50 (MDA-MB-231): > 20 µM
IC50 (A549): > 20 µM
IC50 (SK-OV-3): > 20 µM
IC50 (HaCaT): > 20 µM
IC50 [1]: > 20 µM
IC50 [2]: 0.86 µM

COc1cc(-c2ocnc2-c2cc(Br)c(OC)c(OC)c2)ccc1SC
IC50 (A-431): 0.41 µM
IC50 (HeLa): 0.44 µM
IC50 (MCF7): 2.48 µM
IC50 (MDA-MB-231): 0.76 µM
IC50 (A549): > 20 µM
IC50 (SK-OV-3): 1.03 µM
IC50 (HaCaT): 0.26 µM
IC50 [1]: > 20 µM
IC50 [2]: 1.54 µM

COc1cc(-c2ncn(C)c2-c2ccccc2SC)cc(OC)c1OC
IC50 (A-431): > 20 µM
IC50 (HeLa): > 20 µM
IC50 (MCF7): 2.29 µM
IC50 (MDA-MB-231): > 20 µM
IC50 (A549): > 20 µM
IC50 (SK-OV-3): > 20 µM
IC50 (HaCaT): > 20 µM
IC50 [1]: > 20 µM
IC50 [2]: > 10 µM

COc1ccc(-c2c(-c3cc(OC)c(SC)c(OC)c3)ncn2C)cc1O
IC50 (A-431): 0.43 µM
IC50 (HeLa): 0.39 µM
IC50 (MCF7): 1.63 µM
IC50 (MDA-MB-231): 0.39 µM
IC50 (A549): > 20 µM
IC50 (SK-OV-3): 1.72 µM
IC50 (HaCaT): 0.5 µM
IC50 [1]: > 20 µM
IC50 [2]: 6.67 µM

COc1cc(-c2ncn(C)c2-c2cc(Br)c(SC)c(OC)c2)cc(OC)c1OC
IC50 (A-431): 16.6 µM
IC50 (HeLa): 8.18 µM
IC50 (MCF7): 2.51 µM
IC50 (MDA-MB-231): > 20 µM
IC50 (A549): > 20 µM
IC50 (SK-OV-3): > 20 µM
IC50 (HaCaT): > 20 µM
IC50 [1]: 6.13 µM
IC50 [2]: > 10 µM
